According to ChEMBL document CHEMBL1158474, “Focus on the controversial activation of human iNKT cells by 4-deoxy analogue of KRN7000” (J Med Chem, 2009):
The source made the active and inactive calls.

Experiments:
[1] = tested on: Mus musculus; test: Regulation of immune response in C57BL/6J mouse assessed as induction of NKT cell cytokine response-related IL2 secretion at 10 to 1000 ug/kg, ip after 14 hrs by ELISA; format: functional, organism-based
[2] = tested on: Mus musculus; test: Regulation of immune response in C57BL/6J mouse assessed as induction of NKT cell cytokine response-related IFN-gamma secretion at 10 to 1000 ug/kg, ip after 14 hrs by ELISA; format: functional, organism-based
[3] = tested on: Mus musculus; test: Regulation of immune response in C57BL/6J mouse assessed as induction of NKT cell cytokine response-related TNFalpha secretion at 100 ug/kg, ip after 4 hrs by ELISA; format: functional, organism-based
Summary of the method: (§1)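 Mice were given glycolipid ip at 10, 50, 100 or 1000 μg/kg. Cytokine release kinetics (TNF-α, IL-4, IFN-γ) were followed over time after injection, with sampling that included 4 h and 18 h. Groups were compared statistically (P < 0.05 threshold).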

[4] = tested on: iNKT; test: Effect on immune response in human iNKT cells stimulated by antigen-presenting CD1d-transfected human HeLa cells assessed as induction of TNFalpha release by MTT assay; format: functional, cell-based
Summary of the method: (§2)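 A human Vα24 iNKT cell line was stimulated for 6 h by CD1d-transfected HeLa cells loaded overnight with increasing glycolipid concentrations. Before loading, the glycolipid was solubilized in DMSO for a couple of hours at 37 °C. Supernatant TNF-α was measured by a cellular assay, and IFN-γ and IL-4 by ELISA. Triplicates were run, and one representative of three experiments is shown. EC50 values were given as mean ± SD.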

[5] = tested on: Mus musculus; test: Regulation of immune response in C57BL/6J mouse assessed as induction of NKT cell cytokine response-related IFN-gamma secretion at 100 ug/kg, ip after 18 hrs by ELISA; format: functional, organism-based; summary of the method: as §1
[6] = tested on: Mus musculus; test: Regulation of immune response in C57BL/6J mouse assessed as induction of NKT cell cytokine response-related IFN-gamma secretion at 10 to 1000 ug/kg, ip after 2 hrs by ELISA; format: functional, organism-based
[7] = tested on: Mus musculus; test: Regulation of immune response in C57BL/6J mouse assessed as induction of NKT cell cytokine response-related IL2 secretion at 10 to 1000 ug/kg, ip after 2 hrs by ELISA; format: functional, organism-based
[8] = tested on: Mus musculus; test: Regulation of immune response in C57BL/6J mouse assessed as induction of NKT cell cytokine response-related IL4 secretion at 100 ug/kg, ip after 4 hrs by ELISA; format: functional, organism-based; summary of the method: as §1
[9] = tested on: iNKT; test: Effect on immune response in human iNKT cells stimulated by antigen-presenting CD1d-transfected human HeLa cells assessed as induction of IL4 release by ELISA; format: functional, cell-based; summary of the method: as §2
[10] = tested on: iNKT; test: Effect on immune response in human iNKT cells stimulated by antigen-presenting CD1d-transfected human HeLa cells assessed as induction of IFN-gamma release by ELISA; format: functional, cell-based; summary of the method: as §2

## CCCCCCCCCCCCCCCCCCCCCCCCCC(=O)N[C@@H](CO[C@H]1O[C@H](CO)[C@H](O)[C@H](O)[C@H]1O)C(O)[C@H](O)CCCCCCCCCCCCCC (single isomer, unassigned) [RGI-7000]
[1]
  Activity: Active
[2]
  Activity: Active
[3]
  Activity: Active
[4]
  EC50: 5 nM
[5]
  Activity: Active
[6]
  Activity: Active
[7]
  Activity: Active
[8]
  Activity: Active
[9]
  Activity: Active
[10]
  Activity: Active
